Reference: ChEMBL document CHEMBL4396889, “From Inhibition to Degradation: Targeting the Antiapoptotic Protein Myeloid Cell Leukemia 1 (MCL1)” (J Med Chem, 2019)
Activity calls are given as the source filed them. No cut-off for these calls is given here.

Tests used:
[1] = target: T1, Protein cereblon/Induced myeloid leukemia cell differentiation protein Mcl-1 (Homo sapiens) (UniProt Q07820+Q96SW2); experiment: Protac activity at Cereblon/MCL1 in human OPM2 cells at 500 nM after 3 hrs in presence of proteasome inhibitor bortezomib by immunoblot analysis; format: cell-based
Procedure, shortened: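 OPM2 cells were treated for 3 h with DMSO, degrader and/or the proteasome inhibitor bortezomib, then immunoblotted for MCL1.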

OPM-2 = experiment: Induction of apoptosis in wild type human OPM2 cells assessed as cleaved caspase-3 at 50 nM after 24 hrs in presence of 1% FBS by immunoblot analysis (reference value: 95%); format: functional
[2] = Half-life in human liver microsome pre-incubated for 10 mins followed by addition of NADPH regenerating system after 5 to 60 mins by LC/MS/MS analysis; format: ADME; settings: liver microsomes
[3] = target: T1, Protein cereblon/Induced myeloid leukemia cell differentiation protein Mcl-1 (Homo sapiens); experiment: Protac activity at Cereblon/MCL1 long isoform in human OPM2 cells assessed as MCL1 long isoform abundance at 100 nM after 24 hrs by immunoblot analysis relative to control; format: cell-based
[4] = target: T1, Protein cereblon/Induced myeloid leukemia cell differentiation protein Mcl-1 (Homo sapiens); experiment: Protac activity at Cereblon/MCL1 long isoform in human OPM2 cells assessed as MCL1 long isoform abundance at 500 nM after 24 hrs by immunoblot analysis relative to control; format: cell-based

T1 sequence (Q07820 whole entry, looked up): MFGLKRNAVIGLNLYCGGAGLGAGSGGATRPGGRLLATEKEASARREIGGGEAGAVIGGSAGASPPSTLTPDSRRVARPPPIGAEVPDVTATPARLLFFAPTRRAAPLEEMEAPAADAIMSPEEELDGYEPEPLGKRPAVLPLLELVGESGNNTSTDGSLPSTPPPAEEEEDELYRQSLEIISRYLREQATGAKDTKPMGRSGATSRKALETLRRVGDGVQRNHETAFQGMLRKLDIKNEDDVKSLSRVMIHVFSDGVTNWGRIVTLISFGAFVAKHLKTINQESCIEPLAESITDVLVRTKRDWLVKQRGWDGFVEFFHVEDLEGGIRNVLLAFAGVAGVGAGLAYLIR
T1 sequence (Q96SW2 whole entry, looked up): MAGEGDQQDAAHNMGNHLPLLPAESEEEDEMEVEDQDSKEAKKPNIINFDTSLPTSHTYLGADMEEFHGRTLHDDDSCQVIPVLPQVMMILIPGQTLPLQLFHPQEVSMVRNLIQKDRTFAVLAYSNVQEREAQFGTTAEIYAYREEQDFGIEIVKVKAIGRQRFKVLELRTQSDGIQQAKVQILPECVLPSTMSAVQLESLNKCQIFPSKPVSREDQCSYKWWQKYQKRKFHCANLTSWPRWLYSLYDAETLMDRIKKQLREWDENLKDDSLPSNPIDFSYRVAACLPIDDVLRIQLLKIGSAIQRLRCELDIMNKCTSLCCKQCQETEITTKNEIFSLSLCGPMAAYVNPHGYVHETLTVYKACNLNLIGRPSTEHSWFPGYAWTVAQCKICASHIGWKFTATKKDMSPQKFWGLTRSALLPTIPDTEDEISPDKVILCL

Q: What does the source list for `Cc1nn(C)c(COc2ccc(N3CCN(S(=O)(=O)N(C)C)CC3)cc2)c1-c1cccc2c(CCCOc3cccc4ccccc34)c(C(=O)O)n(CCN3CCN(C(=O)COc4cccc5c4C(=O)N(C4CCC(=O)NC4=O)C5=O)CC3)c12` (stereo not given)?
A: Activity [1]: inactive; Activity (OPM-2): 85%; half-life [2]: 20.6 min; Activity [3]: 77%; Activity [4]: 55%
